From article PMC4351917 (Journal of medicinal chemistry, 2014)
Marks after values point to notes of the source that are not given here.

Assays:
[1] = Lipophilicity by RP-HPLC retention factors; type: physicochemical; settings: for log kw: 0.1% TFA water/MeOH, values extrapolated to 0% MeOH; for log k30: mobile phase containing 30% MeOH
[2] = Stability in aqueous media under physiologically relevant conditions; type: physicochemical; settings: PBS (pH 7.4 and 6.0), 37 °C, 0.5 mM
How it was run: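 Each complex (0.5 mM) was incubated at 37 °C for 24 h in water, PBS pH 7.4, PBS pH 6.0 and 0.05 M HCl (pH 1.5). Samples taken at 1 and 24 h were analysed by isocratic RP-HPLC on a C18 column at 25 °C, with 0.1% TFA water/MeOH adjusted for elution within 15 min and UV detection at 210 nm.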

[3] = test system: A549 (nonsmall cell lung cancer); settings: read-out: IC50, 96 h A549; MTT assay, exposure 96 h; cited from earlier work
[4] = Platinum concentration in mouse tissues and serum by ICP-MS; type: in vivo, Balb/c mice; settings: for serum platinum level: CT-26 mice
[5] = test system: CH1 (ovarian carcinoma); settings: read-out: IC50, 96 h CH1; MTT assay, exposure 96 h; cited from earlier work
[6] = test system: SW480 (colon carcinoma); settings: read-out: IC50, 96 h SW480; MTT assay, exposure 96 h; cited from earlier work
[7] = Aqueous solubility; type: physicochemical; settings: water
[8] = test system: L1210 murine leukemia cells; experiment: Antileukemic activity in vivo; design: species or system female DBA/2J × Balb/c SCID F1 mice; settings: L1210 leukemia-bearing mice
[9] = General toxicity in the animal experiments; settings: all in vivo experiments, 10-30 mg/kg i.p., mice
How it was run: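 Test compound in water, given i.p. L1210 model: female DBA/2J × Balb/c SCID F1 mice, 1 × 10⁵ cells i.p. on day 0, dosed 10, 20, 30 mg/kg on days 1, 5, 9, with daily observation and body weight. CT-26 model: female Balb/c mice aged 6–8 weeks, 5 × 10⁵ cells s.c. into the flank, 30 mg/kg on days 4, 7, 11, 14, with daily distress checks.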

[10] = test system: CH1 (ovarian carcinoma); experiment: MTT cytotoxicity assay, CH1; type: cell-based, human; settings: CH1 cells
How it was run: (§1)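 Adherent cells grown in MEM with 10% FBS, pyruvate, NEAA and glutamine, without antibiotics. Seeded per well at 1.0 × 10³ for CH1 and 2.0 × 10³ for SW480, then settled for 24 h. Serial dilutions of test compound in medium were applied for 96 h continuous exposure at 37 °C. MTT was added for 4 h, formazan dissolved in DMSO, and read at 550 nm (ref 690 nm). IC₅₀ was interpolated from concentration–effect curves, ≥3 independent experiments in triplicate.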

[11] = Reduction by sodium ascorbate, RP-HPLC; type: physicochemical; settings: 15-fold excess sodium ascorbate
[12] = test system: SW480 (colon carcinoma); experiment: MTT cytotoxicity assay, SW480; type: cell-based, human; settings: SW480 cells
How it was run: as §1

[13] = 9 mg/kg i.v. days 4, 7, 11, 14, day 15
[14] = 30 mg/kg i.p. days 4, 7, 11, 14, day 15

In the case of `NCCN.O=C1[O][Pt]2([O]C(=O)C13CCC3)[O]C(=O)C1(CCC1)C(=O)[O]2` [1d, (OC-6-22)-Bis(1,1-cyclobutanedicarboxylato)ethane-1,2-diamineplatinum(IV)], the log kw [1] is reported as 1.28 ± 0.01 and the “log k30” value [1] is reported as 0.28 ± 0.01.

With `CCN.CCN.O=C([O-])CC(=O)[O-].O=C([O-])CC(=O)[O-].[Pt+4]` [2b, (OC-6-22)-Bis(ethylamine)bis(malonato)platinum(IV)] the “decomposition after 24 h of incubation in PBS solution” value [2] was under 10%.

For `N.N.O=C([O-])C1(C(=O)[O-])CCC1.[Pt+2]` [carboplatin, reference compound], the IC50 [3] is listed as 91 ± 10 µM, the log kw [1] is listed as −0.36 ± 0.04^c and the “log k30” value [1] is listed as −0.80 ± 0.01.

With `O=C1[O][Pt]2([NH][C@@H]3CCCC[C@H]3[NH]2)[O]C1=O` [oxaliplatin, reference compound] the serum platinum level ([4]; 9 mg/kg i.v. days 4, 7, 11, 14, 24 h after last application) was ~ 0.3 μg/mL, the platinum in kidney [4, 13] was ~ 4.5 μg/g and the platinum in liver [4, 13] was ~ 2 μg/g. The IC50 [3] was 0.98 ± 0.21 µM, the IC50 [5] was 0.18 ± 0.01 µM and the IC50 [6] was 0.29 ± 0.05 µM.

In the case of `CC(=O)[O][Pt]([NH2])([Cl])([Cl])([NH]C1CCCCC1)[O]C(C)=O` [satraplatin, reference compound], the log kw [1] is reported as 1.63 ± 0.04 and the “log k30” value [1] is reported as 0.68 ± 0.01.

For “(OC-6-22)-((1R,2R)-Diaminocyclohexane)bis(malonato)-platinum(IV) [4b]”, the aqueous solubility [7] was over 15 mM, the serum platinum level ([4]; 30 mg/kg i.p. days 4, 7, 11, 14, 24 h after last application) was ~ 3 μg/mL and the platinum in kidney [4, 14] was ~ 10.5 μg/g. For the same molecule, the platinum in liver [4, 14] was ~ 15 μg/g, the platinum in lung [4, 14] was ~ 5 μg/g and the “platinum in sciatic nerve” value [4, 14] was ~ 1.8 μg/g. For the same molecule, the “platinum in tumor tissue” value [4, 14] was ~ 5 μg/g, the “serum platinum circulation compared to oxaliplatin-treated mice” value ([4]; 4b 30 mg/kg i.p. versus oxaliplatin 9 mg/kg i.v., 24 h after last application) was 10 times and the effect on survival ([8]; 10 mg/kg i.p. on days 1, 5, 9) was “no effect on the survival”. The mice being cured ([8]; 30 mg/kg i.p. on days 1, 5, 9, n = 4) was 3/4, the “tolerability / signs of toxicity (fatigue, weight loss)” value [9] was “well-tolerated with no signs of toxicity” and the “times more potent than 1b” value ([10]; versus 1b) was 4 times. The “times more potent than 2b” value ([10]; versus 2b) was 12 times, the “potency relative to 3b” value ([10]; versus 3b) was “twice as potent” and the “activity relative to 5b” value ([10]; versus 5b) was “same activity”. The “complex still in its native form” value ([11]; PBS pH 7.4, 37 °C, after 20 h) was “more than 90%”, the complex intact ([11]; unbuffered water, 37 °C, after 24 h) was ~ 95% and the “times more active than 1b, 2b, and 3b” value ([12]; versus 1b, 2b and 3b) was “at least 8 times”. The “times more active than 5b” value ([12]; versus 5b) was 6 times, the log kw [1] was −0.11 ± 0.01 and the “log k30” value [1] was −0.65 ± 0.02. The “decomposition after 24 h of incubation in PBS solution” value [2] was “no decomposition products were observed”.
